Measured values reported in ChEMBL document CHEMBL1147710, “Synthesis of (2E)-3-{2-[(substituted benzyl)oxy]phenyl}acrylaldehydes as novel anti-inflammatory agents” (Bioorg Med Chem Lett, 2006).

Experiments:
[1] = tested on: Neutrophil; experiment: Formation of fMLP-induced superoxide in Sprague-Dawley rat neutrophil at 10 uM per 10^6 cells after 30 min; type: functional
How it was run: (§1)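 Rat (Sprague Dawley) neutrophils were stimulated with fMLP (0.3 µM) plus cytochalasin B (5 µg/mL). Superoxide formed was reported as nmol/10⁶ cells/30 min and percent inhibition versus control. IC50 was derived from the […] concentration series. N = 3.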

[2] = tested on: Neutrophil; experiment: Formation of PMA-induced superoxide in Sprague-Dawley rat neutrophil at 10 uM per 10^6 cells after 30 min; type: functional
How it was run: (§2)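 Superoxide generation by rat (Sprague Dawley) neutrophils stimulated with PMA at 3 nM. Test range 1–30 µM. Readout is superoxide formed in nmol/10⁶ cells/30 min, with percent inhibition versus control. N = 3.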

[3] = tested on: Neutrophil; experiment: Inhibition of fMLP-induced superoxide formation in Sprague-Dawley rat neutrophil at 30 uM; type: functional; how it was run: as §1
[4] = tested on: Neutrophil; experiment: Inhibition of fMLP-induced superoxide formation in Sprague-Dawley rat neutrophil at 10 uM; type: functional; how it was run: as §1
[5] = tested on: Neutrophil; experiment: Inhibition of PMA-induced superoxide formation in Sprague-Dawley rat neutrophil at 30 uM; type: functional; how it was run: as §2
[6] = tested on: Neutrophil; experiment: Formation of fMLP-induced superoxide in Sprague-Dawley rat neutrophil at 30 uM per 10^6 cells after 30 min; type: functional; how it was run: as §1
[7] = tested on: Neutrophil; experiment: Inhibition of PMA-induced superoxide formation in Sprague-Dawley rat neutrophil at 10 uM; type: functional; how it was run: as §2
[8] = tested on: Neutrophil; experiment: Formation of PMA-induced superoxide in Sprague-Dawley rat neutrophil at 30 uM per 10^6 cells after 30 min; type: functional; how it was run: as §2
[9] = tested on: Neutrophil; experiment: Inhibition of fMLP-induced superoxide formation in Sprague-Dawley rat neutrophil at 3 uM; type: functional; how it was run: as §1
[10] = tested on: Neutrophil; experiment: Inhibition of fMLP-induced superoxide formation in Sprague-Dawley rat neutrophil; type: functional, cell-based; how it was run: as §1
[11] = tested on: Neutrophil; experiment: Formation of fMLP-induced superoxide in Sprague-Dawley rat neutrophil at 3 uM per 10^6 cells after 30 min; type: functional; how it was run: as §1
[12] = tested on: Neutrophil; experiment: Increase in cAMP level in Sprague-Dawley rat neutrophil; type: functional, cell-based
How it was run: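 Neutrophils were treated for 10 min with the indicated concentrations, with DMSO giving the basal level. Cellular cAMP was measured by enzyme immunoassay kit. Values are means SD of three experiments.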

[13] = tested on: Neutrophil; experiment: Formation of fMLP-induced superoxide in Sprague-Dawley rat neutrophil at 1 uM per 10^6 cells after 30 min; type: functional; how it was run: as §1
[14] = tested on: Neutrophil; experiment: Inhibition of fMLP-induced superoxide formation in Sprague-Dawley rat neutrophil at 1 uM; type: functional; how it was run: as §1
[15] = tested on: Neutrophil; experiment: Inhibition of PMA-induced superoxide formation in Sprague-Dawley rat neutrophil at 1 uM; type: functional; how it was run: as §2
[16] = tested on: Neutrophil; experiment: Formation of PMA-induced superoxide in Sprague-Dawley rat neutrophil at 3 uM per 10^6 cells after 30 min; type: functional; how it was run: as §2
[17] = tested on: Neutrophil; experiment: Inhibition of fMLP-induced superoxide formation in Sprague-Dawley rat neutrophil at 5 uM; type: functional
[18] = tested on: Neutrophil; experiment: Inhibition of PMA-induced superoxide formation in Sprague-Dawley rat neutrophil at 3 uM; type: functional; how it was run: as §2
[19] = tested on: Neutrophil; experiment: Inhibition of PMA-induced superoxide formation in Sprague-Dawley rat neutrophil; type: functional, cell-based; how it was run: as §2
[20] = tested on: Neutrophil; experiment: Formation of PMA-induced superoxide in Sprague-Dawley rat neutrophil at 1 uM per 10^6 cells after 30 min; type: functional; how it was run: as §2
[21] = tested on: Neutrophil; experiment: Formation of fMLP-induced superoxide in Sprague-Dawley rat neutrophil at 5 uM per 10^6 cells after 30 min; type: functional

| IC50 [10] | Structure (SMILES) | Activity [1] | Activity [2] | inhibition at 30 µM [3] | inhibition at 10 µM [4] | inhibition at 30 µM [5] | Activity [6] | inhibition at 10 µM [7] | Activity [8] | inhibition at 3 µM [9] | Activity [11] | other results |
| --- | --- | --- | --- | --- | --- | --- | --- | --- | --- | --- | --- | --- |
| – | O=C/C=C/c1ccccc1OCc1c(Cl)cccc1Cl | 1.71 nmol | 11.4 nmol | 46.8% | 40.3% | -59.2% | 1.54 nmol | -50.6% | 12 nmol | – | – | – |
| 15.6 µM | O=Cc1ccccc1OCc1ccccc1 | 0.86 nmol | – | 60.8% | 40.6% | – | 0.62 nmol | – | – | 36.1% | 1.01 nmol | Activity [12]: Dose-dependent effect |
| 11 µM | Cc1ccc(COc2ccccc2/C=C/C=O)cc1 | 1.57 nmol | 8.53 nmol | 73.2% | 45.1% | -25.8% | 0.78 nmol | -13.2% | 9.51 nmol | 21.9% | 2.24 nmol | – |
| – | O=C/C=C/c1ccccc1OCc1ccc(Cl)cc1Cl | 2.16 nmol | 9.29 nmol | 39.9% | 24.4% | -29.8% | 1.76 nmol | -22.7% | 9.84 nmol | – | – | – |
| – | COc1ccc(OCc2ccc(Cl)cc2)c(/C=C/C=N/O)c1 | 2.53 nmol | 11.9 nmol | 31.6% | 27.9% | -132% | 2.41 nmol | -124% | 12.1 nmol | – | – | – |
| 7.4 µM | O=C/C=C/c1ccccc1OCc1ccc(Cl)cc1 | 1.05 nmol | 9.41 nmol | 86.9% | 63.1% | -22% | 0.37 nmol | -23.9% | 9.26 nmol | 22.4% | 2.23 nmol | – |
| 4.3 µM | COc1ccc(OCc2ccccc2)c(/C=C/C=N/O)c1 | 1.05 nmol | 4.97 nmol | 86% | 70% | -29.4% | 0.48 nmol | 7.6% | 6.9 nmol | 41.9% | 2.03 nmol | – |
| 9.5 µM | COc1ccc(OCc2ccccc2Cl)c(/C=C/C=N/O)c1 | 2.09 nmol | 5.27 nmol | 77.7% | 40.4% | -44.4% | 0.78 nmol | 1.5% | 7.62 nmol | 29.5% | 2.45 nmol | – |
| 3.8 µM | COc1ccc(COc2ccccc2/C=C/C=O)cc1 | 0.81 nmol | 9.45 nmol | 88.2% | 71.3% | -22.2% | 0.33 nmol | -24.5% | 9.28 nmol | 44.6% | 1.58 nmol | – |
| 4.3 µM | O=C/C=C/c1ccccc1OCc1ccc(Cl)c(Cl)c1 | 0.6 nmol | 7.77 nmol | – | 79.8% | -51.1% | – | 1.9% | 11.4 nmol | 29.4% | 2.03 nmol | Activity [13]: 2.56 nmol; inhibition at 1 µM [14]: 11.7% |
| – | COc1ccc(OCc2ccc(Cl)cc2)c(/C=C/C=O)c1 | 2.1 nmol | 9.39 nmol | 33.4% | 27.1% | -25.5% | 1.9 nmol | -23.3% | 9.55 nmol | – | – | – |
| 5.9 µM | O=C/C=C/c1ccccc1OCc1cccc(Cl)c1 | 0.99 nmol | 9.85 nmol | 88% | 65.7% | -18.7% | 0.34 nmol | -30.1% | 9.06 nmol | 31.2% | 2 nmol | – |
| 3.3 µM | O=C/C=C/c1ccccc1OCc1ccccc1F | 0.72 nmol | 9.45 nmol | 87.6% | 75.1% | -29.4% | 0.35 nmol | -24.1% | 9.82 nmol | 47.5% | 1.48 nmol | – |
| 2.6 µM | COc1ccc(OCc2ccccc2)c(/C=C/C=O)c1 | 0.53 nmol | 9.42 nmol | – | 81.2% | -20.9% | – | -24% | 9.19 nmol | 52.2% | 1.37 nmol | Activity [13]: 2.09 nmol; inhibition at 1 µM [14]: 26.7% |
| 4.5 µM | O=C/C=C/c1ccccc1OCc1cccc(F)c1 | 0.76 nmol | 8.07 nmol | 83.9% | 73% | -23.7% | 0.46 nmol | -6.2% | 9.38 nmol | 40.3% | 1.7 nmol | – |
| 6.6 µM | CN1CCN(CCCN2c3ccccc3Sc3ccc(C(F)(F)F)cc32)CC1 [TRIFLUOPERAZINE] | 0.54 nmol | – | – | 79.5% | – | – | 83.3% | – | 1.7% | 2.8 nmol | inhibition at 1 µM [15]: 27.6%; Activity [16]: 3.4 nmol; inhibition at 5 µM [17]: 24.2%; inhibition at 3 µM [18]: 55.4%; IC50 [19]: 2700 nM; Activity [20]: 5.48 nmol; Activity [21]: 2.1 nmol |
| – | COc1ccc(OCc2ccccc2Cl)c(/C=C/C=O)c1 | 1.89 nmol | 8.94 nmol | 40.9% | 34.3% | -26.9% | 1.69 nmol | -17.5% | 9.63 nmol | – | – | – |
| – | O=C/C=C/c1ccccc1OCc1cccc(Cl)c1Cl | 2.39 nmol | 6.72 nmol | 39.9% | 17.4% | 17.3% | 1.75 nmol | 11.2% | 6.29 nmol | – | – | – |
| 4.4 µM | O=C/C=C/c1ccccc1OCc1ccccc1Cl | 0.82 nmol | 9.86 nmol | 89.7% | 71.4% | -10.9% | 0.29 nmol | -30.1% | 8.39 nmol | 40.1% | 1.69 nmol | – |
| 4.2 µM | COc1ccc(OCc2cccc(Cl)c2)c(/C=C/C=O)c1 | 0.67 nmol | 10.3 nmol | – | 77.7% | -31.2% | – | -35.7% | 9.96 nmol | 36.8% | 1.82 nmol | Activity [13]: 2.54 nmol; inhibition at 1 µM [14]: 11.4% |
| 6.4 µM | O=C/C=C/c1ccccc1OCc1ccccc1 | 1.05 nmol | 8.61 nmol | 83.2% | 63.7% | -23.6% | 0.48 nmol | -13.5% | 9.39 nmol | 31.8% | 1.96 nmol | – |
